From PubChem
FXIa inh 1536 – inhibitors of human coagulation factor XIa | P03951 | hit rate 0.14% among 220,000 | purified FXIa, Boc-Glu-Ala-Arg-AMC fluorogenic substrate | inhibition, % at 5 µM;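 active means inhibition of at least 40%; inactive means inhibition below 40%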;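 further: fluorescence of freed AMC excited at 355 nm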
Furin inh – inhibitors of human furin; P09958; purified furin, fluorogenic substrate cleavage; inhibition, % at 20 µM or 30 µM; hit rate 0.061% among 220,000; in the data active means inhibition above about 25%
Target sequence (P09958 108-714 limits assumed): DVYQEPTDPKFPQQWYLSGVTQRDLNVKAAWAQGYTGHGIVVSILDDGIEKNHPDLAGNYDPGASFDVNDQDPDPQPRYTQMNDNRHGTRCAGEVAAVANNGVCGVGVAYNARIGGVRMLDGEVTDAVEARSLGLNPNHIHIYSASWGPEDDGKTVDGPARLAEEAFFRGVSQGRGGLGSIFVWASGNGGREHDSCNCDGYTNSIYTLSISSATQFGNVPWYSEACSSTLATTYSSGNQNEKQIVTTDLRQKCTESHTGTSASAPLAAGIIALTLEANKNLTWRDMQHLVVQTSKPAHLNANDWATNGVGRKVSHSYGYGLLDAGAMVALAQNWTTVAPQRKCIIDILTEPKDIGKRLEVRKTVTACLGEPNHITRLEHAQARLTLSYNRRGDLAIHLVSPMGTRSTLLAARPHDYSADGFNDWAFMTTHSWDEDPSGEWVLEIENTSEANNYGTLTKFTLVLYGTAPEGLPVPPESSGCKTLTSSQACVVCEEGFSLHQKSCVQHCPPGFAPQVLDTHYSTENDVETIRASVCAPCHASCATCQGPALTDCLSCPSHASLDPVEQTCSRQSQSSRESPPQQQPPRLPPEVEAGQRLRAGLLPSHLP
HSV replic up – increases HSV replication in cells; maximum fold increase; hit rate 0.005% among 220,000; HSV replication augmentation in cells, fold increase; AID 1956; in the data active means maximum fold increase above about 1.5; tested in PC3 cells
KLK5 inh – inhibitors of human kallikrein 5. Q9Y337. recombinant hK5, fluorogenic AMC substrate cleavage. inhibition, % at 5 µM. hit rate 0.59% among 210,000. AID 873;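 active means inhibition of 40% or more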
FXIIa inh 1536 – inhibitors of human coagulation factor XIIa; P00748; inhibition, % at 5 µM; purified FXIIa, Boc-QGR-AMC fluorogenic substrate, 2 h; hit rate 0.3% among 220,000; in the data active means inhibition above about 40%
thrombin 1536 – blocks human thrombin protease activity. P00734. alpha-thrombin, Boc-VPR-AMC fluorogenic substrate cleavage. inhibition, % at 5 µM. hit rate 0.26% among 220,000;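 active means inhibition at or above 40%; inactive means inhibition below 40%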
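Test system: human alpha-thrombin protein / Dosing: one concentration per compound, 5 µM, with 0.2% DMSO / Medium: pH 7.5 Tris-saline with Tween 20 / Benchmarks: no-compound enzyme wells and no-enzyme blanks / Read-out basis: percent inhibition of thrombin substrate cleavage / Timing: reaction at room temperature / Measured by: fluorescence, ex 355 nm, em 460 nm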
A number is an active result; 0 = inactive; ? = inconclusive; - = not tested or not shown. A selection: hits, their analogues and other compounds. The true share with any hit is near 1%.

SMILES | FXIa inh 1536 | Furin inh | HSV replic up | KLK5 inh | FXIIa inh 1536 | thrombin 1536
O=C(CS(=O)(=O)c1ccccc1)Nc1ccc(Br)cn1 | 0 | 0 | 0 | 0 | 0 | 0
O=C(Nc1ccc(Cl)cc1)Nc1nc(-c2ccccc2O)cs1 | 53 | 0 | 0 | 0 | 0 | 0
NC(=O)c1ccc(NC(=O)CCC(=O)N2CCN(S(=O)(=O)c3ccc(Cl)cc3)CC2)cc1 | 0 | 0 | 0 | 0 | 0 | 0
CCCCc1nnc(NC(=O)COc2ccc3c(C)cc(=O)oc3c2)s1 | 0 | 0 | 0 | 111.9 | 0 | 0
NC1=NC(=Nc2cccc(Cl)c2)c2ccccc21 | 0 | 0 | - | 0 | 0 | 0
COC(=O)c1[nH]c(C)c(/C(O)=C2\C(=O)C(=O)N(CCN(C)C)C2c2cccc(OC)c2OC)c1C (centres undefined) | 0 | 0 | - | 56 | 44 | 0
CCOC(=O)c1sc2ccc(S(=O)(=O)N3CCOCC3)cc2c1N | 0 | 0 | 0 | 56 | 0 | 0
N/C(=N\OC(=O)c1cccc(Cn2cc(C(F)(F)F)ccc2=O)c1)c1ccc(Cl)cc1 | 0 | 0 | 0 | 52 | 0 | 0
Nc1nc(-c2ccco2)nn1C(=O)c1cccnc1 | 0 | 0 | 0 | 0 | 0 | 64.3
Cn1cc(C(=O)c2ccc(Cl)cc2Cl)cc1C(=O)N/N=C(\N)COc1ccc(F)cc1 | 0 | 0 | 0 | 0 | 0 | 75.7
COc1cc(/C=C2\C(=N)N3N=CSC3=NC2=O)cc(Br)c1OC(=O)c1ccco1 | 0 | 0 | ? | 0 | 0 | 0
Cc1ccc(NC(=O)Cn2c(O)c(N=NC(N)=O)c3ccccc32)cc1 | 0 | 0 | 0 | 0 | 0 | 0
Cn1c(=O)c2c(nc(SCC(=O)N3CCc4ccccc43)n2Cc2ccc(F)cc2)n(C)c1=O | - | 28 | - | - | - | -
COc1ccccc1/C=C/C(=O)N1CCC(c2ccccc2)C1 (centres undefined) | 0 | 0 | 0 | 0 | 0 | 0
O=C1c2[nH]nc(-c3ccccc3O)c2C(c2ccccc2F)N1Cc1ccco1 (centres undefined) | 0 | 0 | 0 | 40.8 | 0 | 0
COC(C[C@H](O)C[C@@H](O)[C@@H](C)OCc1ccccc1)OC | 0 | 0 | 0 | 0 | 0 | 0
CC(=O)Nc1cccc(/C(C)=N/NC(=S)NC(C)C)c1 | 0 | 0 | 0 | 0 | 0 | 0
Cc1ccc(C(=O)NNC(=S)NC(=O)COc2ccccc2)cc1 | 41 | 0 | 0 | 0 | 0 | 0
O=C(NCCN=C1NS(=O)(=O)c2ccccc21)c1ccco1 | 0 | 0 | 0 | 74.0 | 0 | 0
CC(=O)c1ccc(NC(=O)/C(Cl)=C/c2ccccc2)cc1 | 57 | 0 | 0 | 0 | 0 | 0
CCNc1ccc(C(=O)OC(C(=O)NC(N)=O)C(C)C)cc1[N+](=O)[O-] (centres undefined) | 0 | 0 | 0 | 54.0 | 0 | 0
CC(CNC(=O)CCc1nnc(CCC2CCCCC2)o1)c1ccccc1 (centres undefined) | 0 | 0 | 0 | - | 0 | 0
CCn1c(SCC(=O)NC(C)(C)C)nnc1-c1ccncc1 | 0 | 0 | 0 | 0 | 0 | 0
O=C(NCCCCNC(=O)C1CCCC1)C1CCCC1 | 0 | 0 | 0 | 0 | 0 | 0
COc1ccc(Cl)cc1NC(=S)NNC(=O)C1(C)CC1(Cl)Cl (centres undefined) | 0 | 0 | 0 | 0 | 48.6 | 0
SMILES | FXIa inh 1536 | Furin inh | HSV replic up | KLK5 inh | FXIIa inh 1536 | thrombin 1536
COc1ccc(-c2ccc3c(n2)sc2c(=O)[nH]c(=O)[nH]c23)cc1OC | 0 | 0 | 0 | 0 | 0 | 0
C=CCn1c(C)cc(C2=NNC(=Nc3ccc(C)cc3)SC2)c1C | 0 | 0 | 0 | 0 | 0 | 0
COC(=O)C1=C(C)NC2=C(C(=O)CCC2)C1c1cccs1 (centres undefined) | 0 | 0 | 0 | 0 | 0 | 0
COCC(=O)Nc1nc(-c2ccccc2)ns1 | 0 | 0 | 0 | 58 | 0 | 0
CC(=O)Nc1ccc(S(=O)(=O)Nc2nc3ccc([N+](=O)[O-])cc3s2)cc1 | 0 | 0 | 0 | 0 | 0 | 0
CCC/S(C)=N/S(=O)(=O)c1ccc(C)cc1 (centres undefined) | 0 | 0 | 0 | 48 | 0 | 0
C=CCN1C(=O)N(c2ccc(F)cc2)C(=O)C1CC(=O)Nc1ccc(Cl)cc1 (centres undefined) | 0 | 0 | 0 | 0 | 0 | 0
Cc1ccc(C2=NN(S(=O)(=O)c3ccccc3)C(c3ccccc3O)C2)cc1 (centres undefined) | 0 | 0 | - | 0 | 103 | 0
COc1ccc(S(=O)(=O)NC(CCSC)C(=O)NC2CCCCC2)cc1 (centres undefined) | 0 | 0 | 0 | 41 | 0 | 0
CCOC(=O)N1CCN(c2c(NCc3ccccn3)c(=O)c2=O)CC1 | 0 | 0 | 0 | 40.3 | 0 | 0
O=C(NCCc1nc2ccccc2[nH]1)c1ccco1 | 0 | 0 | 0 | 52 | 0 | 0
O=C(CSc1nc2ccccc2o1)c1cc2ccccc2oc1=O | 0 | 0 | 0 | 0 | 0 | 81
COC(C[C@H](O)C[C@@H](O)[C@H](C)OCc1ccccc1)OC | 0 | 0 | 0 | 0 | 46.3 | 0
C#CCSc1nnc(C)c(C)n1 | - | - | 0 | - | - | -
C/C(=N\OC(=O)C1CC1)C1CC1c1ccc(F)cc1 (centres undefined) | 0 | 0 | 0 | 52 | 0 | 0
Nc1nc(-c2ccco2)nn1C(=O)CCc1ccccc1 | 0 | 0 | 0 | 0 | 0 | 92.8
COc1ccc(NC(=O)CC2C(=O)N(C)C(=S)N2Cc2ccncc2)cc1 (centres undefined) | 0 | 0 | 0 | 0 | 0 | 0
C=CCN1C(=O)C(C(C)CC)NC1=S (centres undefined) | 0 | 0 | 0 | 88 | 0 | 41
Cc1nnc(SCc2cccc(Oc3ccccc3)c2)n1N | 0 | 0 | 0 | 59 | 0 | 0
CCn1ccnc1CN(C)C(=O)CCc1nnc(CCCc2ccccc2)o1 | 0 | 0 | 0 | 0 | 0 | 0
CNC(=O)COC(=O)c1ccc(Cl)c(S(N)(=O)=O)c1 | 0 | 0 | 0 | 48.9 | 0 | 0
CC(NC(=O)c1ccco1)C(=O)OCC(=O)c1ccc(Cl)s1 (centres undefined) | 0 | 0 | 0 | 0 | 0 | 0
COC(/C=C/Nc1ccc(C)cc1)=C(C#N)C#N | 0 | 0 | 0 | 0 | 0 | 0
Cc1nn(C)c(C)c1/C=C(/C(=O)C(C)C)n1cncn1 | 41.6 | 0 | 0 | 40.0 | 0 | 0
CCCCOc1cccc(C(=O)N(Cc2ccco2)C2CCS(=O)(=O)C2)c1 (centres undefined) | 0 | 0 | 0 | 0 | 0 | 0
SMILES | FXIa inh 1536 | Furin inh | HSV replic up | KLK5 inh | FXIIa inh 1536 | thrombin 1536
Cc1ccc(C(=O)Cn2nc(C)c([N+](=O)[O-])c2C)c(C)c1 | 0 | 0 | 0 | 0 | 0 | 0
C=CCSc1nc(C)c(CC=C)c(=O)[nH]1 | 0 | 0 | 0 | 0 | 53.2 | 0
Cc1nc(C(C)NC(=O)CCc2nnc(CCCc3ccccc3)o2)c(C)s1 (centres undefined) | 0 | 0 | 0 | 0 | 0 | 0
COC(=O)c1sc(N2C(=O)C(O)=C(C(=O)c3ccc(C)o3)C2c2ccc(F)cc2)nc1C (centres undefined) | 0 | 0 | 0 | 51.1 | 0 | 0
CCOP(=O)(OCC)C(NC(=O)Nc1ccc(C)cc1)C(N)=O (centres undefined) | 0 | 0 | 0 | 0 | 0 | 0
CN1CCN(CCCNC(=O)C2CC(=O)N(C3CCCCC3)C2)CC1 (centres undefined) | 0 | 0 | 0 | 0 | 0 | 0
O=C(c1cccc(Cl)c1)N1CCN(Cc2ccccc2F)CC1 | 0 | 0 | 0 | 93.8 | 0 | 0
O=C(NCc1ccco1)C1CC(c2cc(C(F)(F)F)cc(C(F)(F)F)c2)=NO1 (centres undefined) | 0 | 0 | 0 | 0 | 0 | 0
O=C(CCc1ccccc1)NCCc1nc2ccccc2[nH]1 | 0 | 0 | 0 | 0 | 0 | 0
C=C(C)Cn1c(=O)c(NC(=O)c2ccccc2)c2n(c1=S)CCC2 | 0 | 0 | 0 | 41 | 0 | 0
